Test system: U2OS
Assay: Multiplex assay against U2OS
Format: toxicity, cell-based
Details: human
Outline: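 Cells stained live at seeding with Hoechst33342, BioTracker Green Microtubule Cytoskeleton Dye, MitoTracker Red and Annexin V Alexa Fluor 680 were imaged on a CQ1 microscope at 37°C and 5% CO2 after compound addition. Their classification by CellPathfinder machine-learning gating ran from Hoechst high-intensity objects versus normal cells, to healthy, pyknosed or fragmented nuclei among normal cells, to mitotic or apoptotic among pyknosed cells. Tubulin, mitochondrial-mass and membrane-permeability phenotypes are per cents of healthy-nucleus cells.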

[1] = 12 h, 1 µM, compound concentration 1 uM, replicate 1
[2] = 12 h, 1 µM, compound concentration 1 uM, replicate 2
[3] = 12 h, 10 µM, compound concentration 10 uM, replicate 1
[4] = 12 h, 10 µM, compound concentration 10 uM, replicate 2
[5] = 24 h, 1 µM, compound concentration 1 uM, replicate 1
[6] = 24 h, 1 µM, compound concentration 1 uM, replicate 2
[7] = 24 h, 10 µM, compound concentration 10 uM, replicate 1
[8] = 24 h, 10 µM, compound concentration 10 uM, replicate 2
[9] = 48 h, 1 µM, compound concentration 1 uM, replicate 1
[10] = 48 h, 1 µM, compound concentration 1 uM, replicate 2
[11] = 48 h, 10 µM, compound concentration 10 uM, replicate 1
[12] = 48 h, 10 µM, compound concentration 10 uM, replicate 2

Compound: C=CC(=O)Nc1cccc(C(=O)Nc2ccc(Nc3cc(-c4[nH]c(SC)nc4C)ccn3)cc2)c1
- Population Apoptotic (%) [1]: 52%
- Population Fragmented Nuclei (%) [1]: 9%
- Population Healthy Nuclei (%) [1]: 78%
- Population Hoechst High Intensity Objects (%) [1]: 8%
- Population Membrane Permeable-Phenotype (%) [1]: 4%
- Population Mitochondria Different-Phenotype (%) [1]: 8%
- Population Mitotic Cells (%) [1]: 47%
- Population Normal (%) [1]: 91%
- Population Pyknosed Nuclei (%) [1]: 12%
- Population Tubulin-Different-Phenotype (%) [1]: 11%
- Total Cell Count [1]: 259
- Population Apoptotic (%) [2]: 0%
- Population Fragmented Nuclei (%) [2]: 2%
- Population Healthy Nuclei (%) [2]: 94%
- Population Hoechst High Intensity Objects (%) [2]: 14%
- Population Membrane Permeable-Phenotype (%) [2]: 0%
- Population Mitochondria Different-Phenotype (%) [2]: 7%
- Population Mitotic Cells (%) [2]: 100%
- Population Normal (%) [2]: 85%
- Population Pyknosed Nuclei (%) [2]: 2%
- Population Tubulin-Different-Phenotype (%) [2]: 23%
- Total Cell Count [2]: 112
- Population Fragmented Nuclei (%) [3]: 7%
- Population Healthy Nuclei (%) [3]: 77%
- Population Hoechst High Intensity Objects (%) [3]: 6%
- Population Membrane Permeable-Phenotype (%) [3]: 3%
- Population Mitochondria Different-Phenotype (%) [3]: 8%
- Population Mitotic Cells (%) [3]: 59%
- Population Normal (%) [3]: 93%
- Population Pyknosed Nuclei (%) [3]: 14%
- Population Tubulin-Different-Phenotype (%) [3]: 9%
- Total Cell Count [3]: 171
- Population Apoptotic (%) [4]: 40%
- Population Fragmented Nuclei (%) [4]: 6%
- Population Healthy Nuclei (%) [4]: 83%
- Population Hoechst High Intensity Objects (%) [4]: 18%
- Population Membrane Permeable-Phenotype (%) [4]: 7%
- Population Mitochondria Different-Phenotype (%) [4]: 12%
- Population Mitotic Cells (%) [4]: 60%
- Population Normal (%) [4]: 81%
- Population Pyknosed Nuclei (%) [4]: 10%
- Population Tubulin-Different-Phenotype (%) [4]: 12%
- Total Cell Count [4]: 78
- Population Apoptotic (%) [5]: 40%
- Population Fragmented Nuclei (%) [5]: 13%
- Population Healthy Nuclei (%) [5]: 76%
- Population Hoechst High Intensity Objects (%) [5]: 4%
- Population Membrane Permeable-Phenotype (%) [5]: 5%
- Population Mitochondria Different-Phenotype (%) [5]: 5%
- Population Mitotic Cells (%) [5]: 60%
- Population Normal (%) [5]: 95%
- Population Pyknosed Nuclei (%) [5]: 10%
- Population Tubulin-Different-Phenotype (%) [5]: 18%
- Total Cell Count [5]: 278
- Population Apoptotic (%) [6]: 37%
- Population Fragmented Nuclei (%) [6]: 3%
- Population Healthy Nuclei (%) [6]: 87%
- Population Membrane Permeable-Phenotype (%) [6]: 2%
- Population Mitochondria Different-Phenotype (%) [6]: 10%
- Population Mitotic Cells (%) [6]: 62%
- Population Pyknosed Nuclei (%) [6]: 8%
- Population Tubulin-Different-Phenotype (%) [6]: 25%
- Total Cell Count [6]: 122
- Population Apoptotic (%) [7]: 52%
- Population Fragmented Nuclei (%) [7]: 7%
- Population Healthy Nuclei (%) [7]: 83%
- Population Hoechst High Intensity Objects (%) [7]: 5%
- Population Membrane Permeable-Phenotype (%) [7]: 5%
- Population Mitochondria Different-Phenotype (%) [7]: 6%
- Population Mitotic Cells (%) [7]: 47%
- Population Normal (%) [7]: 94%
- Population Pyknosed Nuclei (%) [7]: 8%
- Population Tubulin-Different-Phenotype (%) [7]: 6%
- Total Cell Count [7]: 208
- Population Apoptotic (%) [8]: 40%
- Population Fragmented Nuclei (%) [8]: 5%
- Population Healthy Nuclei (%) [8]: 85%
- Population Hoechst High Intensity Objects (%) [8]: 11%
- Population Membrane Permeable-Phenotype (%) [8]: 8%
- Population Mitochondria Different-Phenotype (%) [8]: 14%
- Population Mitotic Cells (%) [8]: 60%
- Population Normal (%) [8]: 88%
- Population Pyknosed Nuclei (%) [8]: 9%
- Population Tubulin-Different-Phenotype (%) [8]: 12%
- Total Cell Count [8]: 95
- Population Apoptotic (%) [9]: 37%
- Population Fragmented Nuclei (%) [9]: 5%
- Population Healthy Nuclei (%) [9]: 86%
- Population Hoechst High Intensity Objects (%) [9]: 3%
- Population Membrane Permeable-Phenotype (%) [9]: 4%
- Population Mitochondria Different-Phenotype (%) [9]: 10%
- Population Mitotic Cells (%) [9]: 62%
- Population Normal (%) [9]: 96%
- Population Pyknosed Nuclei (%) [9]: 7%
- Population Tubulin-Different-Phenotype (%) [9]: 17%
- Total Cell Count [9]: 291
- Population Apoptotic (%) [10]: 18%
- Population Fragmented Nuclei (%) [10]: 6%
- Population Healthy Nuclei (%) [10]: 85%
- Population Hoechst High Intensity Objects (%) [10]: 4%
- Population Membrane Permeable-Phenotype (%) [10]: 6%
- Population Mitochondria Different-Phenotype (%) [10]: 13%
- Population Mitotic Cells (%) [10]: 81%
- Population Normal (%) [10]: 95%
- Population Pyknosed Nuclei (%) [10]: 8%
- Population Tubulin-Different-Phenotype (%) [10]: 28%
- Total Cell Count [10]: 117
- Population Apoptotic (%) [11]: 31%
- Population Fragmented Nuclei (%) [11]: 7%
- Population Healthy Nuclei (%) [11]: 84%
- Population Hoechst High Intensity Objects (%) [11]: 3%
- Population Membrane Permeable-Phenotype (%) [11]: 2%
- Population Mitochondria Different-Phenotype (%) [11]: 9%
- Population Mitotic Cells (%) [11]: 68%
- Population Normal (%) [11]: 96%
- Population Pyknosed Nuclei (%) [11]: 8%
- Total Cell Count [11]: 316
- Population Apoptotic (%) [12]: 11%
- Population Fragmented Nuclei (%) [12]: 9%
- Population Healthy Nuclei (%) [12]: 80%
- Population Hoechst High Intensity Objects (%) [12]: 9%
- Population Membrane Permeable-Phenotype (%) [12]: 4%
- Population Mitochondria Different-Phenotype (%) [12]: 17%
- Population Mitotic Cells (%) [12]: 88%
- Population Normal (%) [12]: 90%
- Population Pyknosed Nuclei (%) [12]: 10%
- Population Tubulin-Different-Phenotype (%) [12]: 10%
- Total Cell Count [12]: 133

Compound: CN1CCC[C@@H]1CCO[C@](C)(c1ccccc1)c1ccc(Cl)cc1.O=C(O)/C=C/C(=O)O [CLEMASTINE FUMARATE]
- Population Apoptotic (%) [1]: 50%
- Population Fragmented Nuclei (%) [1]: 12%
- Population Healthy Nuclei (%) [1]: 72%
- Population Hoechst High Intensity Objects (%) [1]: 11%
- Population Membrane Permeable-Phenotype (%) [1]: 5%
- Population Mitochondria Different-Phenotype (%) [1]: 18%
- Population Mitotic Cells (%) [1]: 50%
- Population Normal (%) [1]: 88%
- Population Pyknosed Nuclei (%) [1]: 14%
- Population Tubulin-Different-Phenotype (%) [1]: 12%
- Total Cell Count [1]: 108
- Population Fragmented Nuclei (%) [2]: 15%
- Population Healthy Nuclei (%) [2]: 76%
- Population Hoechst High Intensity Objects (%) [2]: 1%
- Population Membrane Permeable-Phenotype (%) [2]: 3%
- Population Mitochondria Different-Phenotype (%) [2]: 6%
- Population Normal (%) [2]: 98%
- Population Pyknosed Nuclei (%) [2]: 7%
- Population Tubulin-Different-Phenotype (%) [2]: 3%
- Total Cell Count [2]: 78
- Population Apoptotic (%) [3]: 50%
- Population Fragmented Nuclei (%) [3]: 24%
- Population Hoechst High Intensity Objects (%) [3]: 18%
- Population Membrane Permeable-Phenotype (%) [3]: 13%
- Population Mitochondria Different-Phenotype (%) [3]: 97%
- Population Mitotic Cells (%) [3]: 50%
- Population Normal (%) [3]: 81%
- Population Pyknosed Nuclei (%) [3]: 34%
- Population Tubulin-Different-Phenotype (%) [3]: 83%
- Total Cell Count [3]: 127
- Population Apoptotic (%) [4]: 85%
- Population Fragmented Nuclei (%) [4]: 19%
- Population Healthy Nuclei (%) [4]: 41%
- Population Hoechst High Intensity Objects (%) [4]: 21%
- Population Membrane Permeable-Phenotype (%) [4]: 6%
- Population Mitochondria Different-Phenotype (%) [4]: 86%
- Population Mitotic Cells (%) [4]: 14%
- Population Normal (%) [4]: 78%
- Population Pyknosed Nuclei (%) [4]: 38%
- Population Tubulin-Different-Phenotype (%) [4]: 40%
- Total Cell Count [4]: 46
- Population Apoptotic (%) [5]: 55%
- Population Fragmented Nuclei (%) [5]: 7%
- Population Healthy Nuclei (%) [5]: 85%
- Population Hoechst High Intensity Objects (%) [5]: 6%
- Population Membrane Permeable-Phenotype (%) [5]: 5%
- Population Mitochondria Different-Phenotype (%) [5]: 9%
- Population Mitotic Cells (%) [5]: 44%
- Population Normal (%) [5]: 93%
- Population Pyknosed Nuclei (%) [5]: 7%
- Population Tubulin-Different-Phenotype (%) [5]: 13%
- Total Cell Count [5]: 135
- Population Apoptotic (%) [6]: 18%
- Population Fragmented Nuclei (%) [6]: 14%
- Population Healthy Nuclei (%) [6]: 70%
- Population Hoechst High Intensity Objects (%) [6]: 0%
- Population Mitochondria Different-Phenotype (%) [6]: 13%
- Population Mitotic Cells (%) [6]: 81%
- Population Normal (%) [6]: 99%
- Population Pyknosed Nuclei (%) [6]: 15%
- Population Tubulin-Different-Phenotype (%) [6]: 6%
- Total Cell Count [6]: 107
- Population Apoptotic (%) [7]: 64%
- Population Fragmented Nuclei (%) [7]: 33%
- Population Healthy Nuclei (%) [7]: 35%
- Population Hoechst High Intensity Objects (%) [7]: 10%
- Population Membrane Permeable-Phenotype (%) [7]: 21%
- Population Mitochondria Different-Phenotype (%) [7]: 100%
- Population Mitotic Cells (%) [7]: 35%
- Population Normal (%) [7]: 90%
- Population Pyknosed Nuclei (%) [7]: 31%
- Population Tubulin-Different-Phenotype (%) [7]: 68%
- Total Cell Count [7]: 120
- Population Apoptotic (%) [8]: 76%
- Population Fragmented Nuclei (%) [8]: 21%
- Population Healthy Nuclei (%) [8]: 36%
- Population Hoechst High Intensity Objects (%) [8]: 12%
- Population Membrane Permeable-Phenotype (%) [8]: 26%
- Population Mitochondria Different-Phenotype (%) [8]: 86%
- Population Mitotic Cells (%) [8]: 23%
- Population Normal (%) [8]: 87%
- Population Pyknosed Nuclei (%) [8]: 41%
- Population Tubulin-Different-Phenotype (%) [8]: 26%
- Total Cell Count [8]: 47
- Population Apoptotic (%) [9]: 38%
- Population Hoechst High Intensity Objects (%) [9]: 3%
- Population Membrane Permeable-Phenotype (%) [9]: 4%
- Population Mitochondria Different-Phenotype (%) [9]: 11%
- Population Mitotic Cells (%) [9]: 61%
- Population Normal (%) [9]: 96%
- Population Pyknosed Nuclei (%) [9]: 10%
- Population Tubulin-Different-Phenotype (%) [9]: 6%
- Total Cell Count [9]: 184
- Population Apoptotic (%) [10]: 31%
- Population Fragmented Nuclei (%) [10]: 5%
- Population Healthy Nuclei (%) [10]: 84%
- Population Hoechst High Intensity Objects (%) [10]: 1%
- Population Membrane Permeable-Phenotype (%) [10]: 5%
- Population Mitochondria Different-Phenotype (%) [10]: 13%
- Population Mitotic Cells (%) [10]: 68%
- Population Normal (%) [10]: 98%
- Population Pyknosed Nuclei (%) [10]: 9%
- Population Tubulin-Different-Phenotype (%) [10]: 15%
- Total Cell Count [10]: 164
- Population Apoptotic (%) [11]: 83%
- Population Fragmented Nuclei (%) [11]: 33%
- Population Healthy Nuclei (%) [11]: 25%
- Population Hoechst High Intensity Objects (%) [11]: 11%
- Population Membrane Permeable-Phenotype (%) [11]: 3%
- Population Mitochondria Different-Phenotype (%) [11]: 80%
- Population Mitotic Cells (%) [11]: 16%
- Population Normal (%) [11]: 88%
- Population Pyknosed Nuclei (%) [11]: 41%
- Population Tubulin-Different-Phenotype (%) [11]: 50%
- Total Cell Count [11]: 117
- Population Apoptotic (%) [12]: 54%
- Population Fragmented Nuclei (%) [12]: 25%
- Population Healthy Nuclei (%) [12]: 46%
- Population Hoechst High Intensity Objects (%) [12]: 15%
- Population Membrane Permeable-Phenotype (%) [12]: 44%
- Population Mitochondria Different-Phenotype (%) [12]: 72%
- Population Mitotic Cells (%) [12]: 45%
- Population Normal (%) [12]: 84%
- Population Pyknosed Nuclei (%) [12]: 28%
- Population Tubulin-Different-Phenotype (%) [12]: 55%
- Total Cell Count [12]: 46

— ChEMBL document CHEMBL4689842, “EUbOPEN Chemogenomics Library wave 1” (2021)
